In ChEMBL document CHEMBL1122501, “Potential antiatherosclerotic agents. 2. (Aralkylamino)- and (alkylamino) benzoic acid analogues of cetaben” (1983):
Blank lines part the entries; values can stand above or below the molecule they belong to.

Tests used:
Rattus norvegicus [1] = test: In vivo Triglyceride lowering activity at dose as 0.01 % of the diet; type: functional
Outline: (§1)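 Male CFE or CD-1 Sprague-Dawley rats, 140-150 g; 8 per control group, 4 per test group. Compound mixed into ground chow (w/w) via MeOH-CHCl3 (1:3) solution, solvent evaporated; controls got solvent-treated chow. Fed ad libitum 5 days, food intake monitored, killed fed and bled. Serum sterols and triglycerides by adapted autoanalyzer methods; mean percent of control, Student's t test.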

[2] = biological target: T1, Sterol O-acyltransferase 1 (Rattus norvegicus) (UniProt O70536); test: In vitro inhibitory activity against acyl coenzyme A:cholesterol acyltransferase (ACAT); design: concentration or dose not given beside the values; conditions: concentration not given here
T1 sequence (whole entry): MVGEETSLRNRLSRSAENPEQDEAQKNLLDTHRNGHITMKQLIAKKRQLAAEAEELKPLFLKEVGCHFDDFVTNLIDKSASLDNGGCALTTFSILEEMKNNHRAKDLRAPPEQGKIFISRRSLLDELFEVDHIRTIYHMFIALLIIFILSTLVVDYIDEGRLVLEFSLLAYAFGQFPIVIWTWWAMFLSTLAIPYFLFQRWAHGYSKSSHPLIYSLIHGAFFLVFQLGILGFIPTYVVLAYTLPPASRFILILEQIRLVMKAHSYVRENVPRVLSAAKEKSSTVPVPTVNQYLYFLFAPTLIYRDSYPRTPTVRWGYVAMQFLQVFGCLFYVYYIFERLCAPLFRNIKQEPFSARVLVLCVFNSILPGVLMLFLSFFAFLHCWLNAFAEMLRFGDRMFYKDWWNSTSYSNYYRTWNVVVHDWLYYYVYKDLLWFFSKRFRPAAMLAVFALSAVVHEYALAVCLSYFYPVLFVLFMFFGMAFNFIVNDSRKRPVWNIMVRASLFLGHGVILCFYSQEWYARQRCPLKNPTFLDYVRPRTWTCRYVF
Outline: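 ACAT enzyme from rat adrenal homogenate in 0.2 M KH2PO4 buffer pH 7.4, 1000g 15 min 5 °C supernatant (microsomal fraction). Supernatant + BSA (50 mg/mL) + compound at final 5.2 μg/mL + buffer preincubated 10 min 37 °C; [14C]oleoyl-CoA (0.4 μCi) added, 30 min 37 °C. Lipids extracted, TLC; cholesteryl ester zone counted. Mean % inhibition vs no-compound control; Student's t test.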

Rattus norvegicus [3] = test: In vivo Sterol lowering activity at dose as 0.10 % of the diet.; type: functional; outline: as §1
Rattus norvegicus [4] = test: In vivo Sterol lowering activity at dose as 0.03 % of the diet.; type: functional; outline: as §1
Rattus norvegicus [5] = test: In vivo triglyceride lowering activity dosed at 0.10 % of the diet; type: functional; outline: as §1
Rattus norvegicus [6] = test: In vivo triglyceride lowering activity, dosed at 0.03 % of the diet; type: functional; outline: as §1
Rattus norvegicus [7] = test: In vivo Sterol lowering activity at dose as 0.01 % of the diet; type: functional; outline: as §1
Rattus norvegicus [8] = test: In vivo sterol lowering activity dosed at 0.10 % of the diet; type: functional; outline: as §1
Rattus norvegicus [9] = test: In vivo Sterol lowering activity at dose as 0.03 % of the diet; type: functional; outline: as §1
Rattus norvegicus [10] = test: In vivo Triglyceride lowering activity at dose as 0.025 % of the diet; type: functional; outline: as §1
Rattus norvegicus [11] = test: In vivo triglyceride lowering activity dosed at 0.05 % of the diet; type: functional; outline: as §1
Rattus norvegicus [12] = test: In vivo Sterol lowering activity at dose as 0.05 % of the diet; type: functional; outline: as §1
Rattus norvegicus [13] = test: In vivo Sterol lowering activity at dose as 0.025 % of the diet; type: functional; outline: as §1
Rattus norvegicus [14] = test: In vivo Triglyceride lowering activity at dose as 0.03 % of the diet.; type: functional; outline: as §1
Rattus norvegicus [15] = test: In vivo triglyceride lowering activity, dosed at 0.10 % of the diet.; type: functional; outline: as §1
Rattus norvegicus [16] = test: In vivo triglyceride lowering activity, dosed at 0.01 % of the diet.; type: functional; outline: as §1

Structure (SMILES): CCCCCCCCCCCCCCCCNc1ccc(C(=O)[O-])cc1.[Na+] [CETABEN SODIUM]
serum sterol, percent of control (Rattus norvegicus [8]): <60%
Diet (Rattus norvegicus [1]): <75%
Diet (Rattus norvegicus [9]): <76%
serum triglycerides, percent of control (Rattus norvegicus [5]): <41%
serum triglycerides, percent of control (Rattus norvegicus [6]): <60%
Diet (Rattus norvegicus [7]): 90%

Structure (SMILES): CCCCCCCCCC/C=C/CCCNc1ccc(C(=O)OCC)cc1
Diet (Rattus norvegicus [10]): 90%
Diet (Rattus norvegicus [11]): 77%
serum sterol, percent of control (Rattus norvegicus [8]): <86%
inhibition [2]: < 40%
serum triglycerides, percent of control (Rattus norvegicus [5]): 83%
Diet (Rattus norvegicus [12]): 94%
Diet (Rattus norvegicus [13]): <86%

Structure (SMILES): CCOC(=O)c1ccc(NC(=O)CCc2ccc(OC)cc2)cc1
inhibition [2]: 26%
serum sterol, percent of control (Rattus norvegicus [3]): 98%
Diet (Rattus norvegicus [14]): 89%
Diet (Rattus norvegicus [15]): 105%
Diet (Rattus norvegicus [16]): 98%
serum sterol level, percent of control (Rattus norvegicus [4]): 85%
Diet (Rattus norvegicus [7]): 80%

Structure (SMILES): CCCCCCCCCCc1ccc(CNc2ccc(C(=O)OCC)cc2)cc1
Diet (Rattus norvegicus [10]): 82%
Diet (Rattus norvegicus [11]): <69%
serum sterol, percent of control (Rattus norvegicus [8]): 99%
inhibition [2]: < 19%
serum triglycerides, percent of control (Rattus norvegicus [5]): 94%
Diet (Rattus norvegicus [12]): 95%
Diet (Rattus norvegicus [13]): 90%

Structure (SMILES): CCCCCCCC/C=C\CCCCCCCCNc1ccc(C(=O)OCC)cc1
Diet (Rattus norvegicus [10]): <68%
Diet (Rattus norvegicus [11]): <57%
serum sterol, percent of control (Rattus norvegicus [8]): <96%
serum triglycerides, percent of control (Rattus norvegicus [5]): 77%
Diet (Rattus norvegicus [12]): 99%
Diet (Rattus norvegicus [13]): <95%

Structure (SMILES): CCCCCCCCCCCCCCCCCCCNc1ccc(C(=O)O)cc1
Diet (Rattus norvegicus [10]): <52%
Diet (Rattus norvegicus [11]): <46%
serum sterol, percent of control (Rattus norvegicus [8]): 100%
serum triglycerides, percent of control (Rattus norvegicus [5]): <46%
Diet (Rattus norvegicus [12]): 96%
Diet (Rattus norvegicus [13]): 90%

Structure (SMILES): CCCCCCCCCCCCCCCCNc1ccc(C(=O)OCC)cc1
Diet (Rattus norvegicus [10]): <70%
Diet (Rattus norvegicus [11]): <54%
serum sterol, percent of control (Rattus norvegicus [8]): 98%
inhibition [2]: 8%
serum triglycerides, percent of control (Rattus norvegicus [5]): <69%
Diet (Rattus norvegicus [12]): 103%
Diet (Rattus norvegicus [13]): 109%

Structure (SMILES): CCCCCCCCCCCCCCCCCNc1ccc(C(=O)O)cc1
Diet (Rattus norvegicus [10]): 80%
Diet (Rattus norvegicus [11]): 77%
serum sterol, percent of control (Rattus norvegicus [8]): 87%
inhibition [2]: < 34%
serum triglycerides, percent of control (Rattus norvegicus [5]): <57%
Diet (Rattus norvegicus [12]): <86%
Diet (Rattus norvegicus [13]): <87%

Structure (SMILES): CCCCCCCCCCCCCCNc1ccc(C(=O)O)cc1
Diet (Rattus norvegicus [10]): <65%
Diet (Rattus norvegicus [11]): <50%
serum sterol, percent of control (Rattus norvegicus [8]): 89%
serum triglycerides, percent of control (Rattus norvegicus [5]): <53%
Diet (Rattus norvegicus [12]): 90%
Diet (Rattus norvegicus [13]): 93%

Structure (SMILES): CCCCCCCC/C=C\CCCCCCCCNc1ccc(C(=O)O)cc1
Diet (Rattus norvegicus [10]): <72%
Diet (Rattus norvegicus [11]): <58%
serum sterol, percent of control (Rattus norvegicus [8]): <75%
serum triglycerides, percent of control (Rattus norvegicus [5]): <63%
Diet (Rattus norvegicus [12]): 85%
Diet (Rattus norvegicus [13]): <88%

Structure (SMILES): CCCCCCCCCCCCCCCNc1ccc(C(=O)O)cc1
Diet (Rattus norvegicus [10]): 72%
Diet (Rattus norvegicus [11]): 80%
serum sterol, percent of control (Rattus norvegicus [8]): <79%
inhibition [2]: < 56%
serum triglycerides, percent of control (Rattus norvegicus [5]): <60%
Diet (Rattus norvegicus [12]): 86%
Diet (Rattus norvegicus [13]): 90%

Structure (SMILES): CCCCCCCCNc1ccc(C(=O)O)cc1
Diet (Rattus norvegicus [10]): 91%
Diet (Rattus norvegicus [11]): 88%
serum sterol, percent of control (Rattus norvegicus [8]): 90%
inhibition [2]: < 24%
serum triglycerides, percent of control (Rattus norvegicus [5]): <67%
Diet (Rattus norvegicus [12]): 97%
Diet (Rattus norvegicus [13]): 101%

Structure (SMILES): CCCCCCCCCCCCCCCCNc1cccc(C(=O)O)c1
Diet (Rattus norvegicus [10]): 98%
Diet (Rattus norvegicus [11]): 92%
serum sterol, percent of control (Rattus norvegicus [8]): 93%
inhibition [2]: < 34%
serum triglycerides, percent of control (Rattus norvegicus [5]): 81%
Diet (Rattus norvegicus [12]): 100%
Diet (Rattus norvegicus [13]): 100%

Structure (SMILES): CCCCCCCCCCCCCCCNc1ccc(C(=O)OCC)cc1
Diet (Rattus norvegicus [10]): 88%
Diet (Rattus norvegicus [11]): <76%
serum sterol, percent of control (Rattus norvegicus [8]): 86%
serum triglycerides, percent of control (Rattus norvegicus [5]): <62%
Diet (Rattus norvegicus [12]): <84%
Diet (Rattus norvegicus [13]): <91%

Structure (SMILES): CCCCCCCCCCCCCCCCCCNc1ccc(C(=O)O)cc1
Diet (Rattus norvegicus [10]): <70%
Diet (Rattus norvegicus [11]): <71%
serum sterol, percent of control (Rattus norvegicus [8]): <82%
serum triglycerides, percent of control (Rattus norvegicus [5]): <60%
Diet (Rattus norvegicus [12]): 94%
Diet (Rattus norvegicus [13]): <86%

Structure (SMILES): C=CCCCCCCCC/C=C/CCCNc1ccc(C(=O)OCC)cc1
Diet (Rattus norvegicus [10]): 90%
Diet (Rattus norvegicus [11]): 76%
serum sterol, percent of control (Rattus norvegicus [8]): <85%
inhibition [2]: < 50%
serum triglycerides, percent of control (Rattus norvegicus [5]): 64%
Diet (Rattus norvegicus [12]): <85%
Diet (Rattus norvegicus [13]): <87%

Continued, in another order:

inhibition [2]: 58%
Structure (SMILES): O=C(O)c1ccc(NCCCc2ccccc2F)cc1
Diet (Rattus norvegicus [1]): 58%
serum sterol, percent of control (Rattus norvegicus [3]): 81%
serum sterol level, percent of control (Rattus norvegicus [4]): 85%
serum triglycerides, percent of control (Rattus norvegicus [5]): 52%
serum triglycerides, percent of control (Rattus norvegicus [6]): 55%
Diet (Rattus norvegicus [7]): 87%

inhibition [2]: 18%
Structure (SMILES): O=C(O)c1ccc(NCCCc2ccccc2)cc1
Diet (Rattus norvegicus [10]): 64%
Diet (Rattus norvegicus [11]): 51%
serum sterol, percent of control (Rattus norvegicus [8]): 81%
serum triglycerides, percent of control (Rattus norvegicus [5]): 68%
Diet (Rattus norvegicus [12]): 75%
Diet (Rattus norvegicus [13]): 81%

inhibition [2]: 29%
Structure (SMILES): O=C(O)c1ccc(NCCCc2cccc(Cl)c2)cc1
Diet (Rattus norvegicus [1]): 64%
serum sterol, percent of control (Rattus norvegicus [3]): 85%
serum sterol level, percent of control (Rattus norvegicus [4]): 90%
serum triglycerides, percent of control (Rattus norvegicus [5]): 55%
serum triglycerides, percent of control (Rattus norvegicus [6]): 48%
Diet (Rattus norvegicus [7]): 82%

inhibition [2]: 40%
Structure (SMILES): O=C(CCCCC(=O)c1ccc(Cl)cc1)Nc1ccc(C(=O)O)cc1
serum sterol, percent of control (Rattus norvegicus [3]): 97%
Diet (Rattus norvegicus [14]): 70%
Diet (Rattus norvegicus [16]): 94%
serum sterol level, percent of control (Rattus norvegicus [4]): 94%
serum triglycerides, percent of control (Rattus norvegicus [5]): 56%
Diet (Rattus norvegicus [7]): 82%

inhibition [2]: 0%
Structure (SMILES): O=C(O)c1ccc(NC/C=C/c2ccccc2)cc1
Diet (Rattus norvegicus [9]): 70%
serum sterol, percent of control (Rattus norvegicus [3]): 96%
Diet (Rattus norvegicus [16]): 85%
serum triglycerides, percent of control (Rattus norvegicus [5]): 44%
serum triglycerides, percent of control (Rattus norvegicus [6]): 43%
Diet (Rattus norvegicus [7]): 86%

inhibition [2]: 22%
Structure (SMILES): O=C(O)c1ccc(NCCCCCCc2ccc(Cl)cc2)cc1
Diet (Rattus norvegicus [9]): 78%
serum sterol, percent of control (Rattus norvegicus [3]): 82%
Diet (Rattus norvegicus [16]): 61%
serum triglycerides, percent of control (Rattus norvegicus [5]): 43%
serum triglycerides, percent of control (Rattus norvegicus [6]): 65%
Diet (Rattus norvegicus [7]): 81%

inhibition [2]: < 35%
Structure (SMILES): CCCCCCCCCCOc1ccc(CNc2ccc(C(=O)O)cc2)cc1
Diet (Rattus norvegicus [10]): <54%
Diet (Rattus norvegicus [11]): <51%
serum sterol, percent of control (Rattus norvegicus [8]): <82%
serum triglycerides, percent of control (Rattus norvegicus [5]): <37%
Diet (Rattus norvegicus [12]): <90%
Diet (Rattus norvegicus [13]): 97%
